Myeloid diff 2 – induction of myeloid progenitor differentiation, primary screen, cell-based, flow cytometry, MLPCN library | hit rate 1% among 360,000 | calls only at 10 µM | ER-HoxA9 myeloid progenitors, lysozyme-GFP differentiation;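 active = normalized GFP-positive differentiation at or above the plate's own cutoff, the solvent-only control mean plus 3 SD; inconclusive = no clear call, values can overlap the other calls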;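 also: cells exposed to compound for four days before flow analysis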
HNF4A DNA FP – change in binding of human HNF4A to DNA, primary screen, biochemical, fluorescence polarization, FITC-DNA | Hepatocyte nuclear factor 4-alpha (Homo sapiens), P41235 | 1 h | activity change, % at 10 µM | hit rate 0.3% among 360,000 | AID 1224865, 2016; in the data active = activity change above about 30%, passing the limit was not always enough
Target sequence (P41235 whole entry, looked up): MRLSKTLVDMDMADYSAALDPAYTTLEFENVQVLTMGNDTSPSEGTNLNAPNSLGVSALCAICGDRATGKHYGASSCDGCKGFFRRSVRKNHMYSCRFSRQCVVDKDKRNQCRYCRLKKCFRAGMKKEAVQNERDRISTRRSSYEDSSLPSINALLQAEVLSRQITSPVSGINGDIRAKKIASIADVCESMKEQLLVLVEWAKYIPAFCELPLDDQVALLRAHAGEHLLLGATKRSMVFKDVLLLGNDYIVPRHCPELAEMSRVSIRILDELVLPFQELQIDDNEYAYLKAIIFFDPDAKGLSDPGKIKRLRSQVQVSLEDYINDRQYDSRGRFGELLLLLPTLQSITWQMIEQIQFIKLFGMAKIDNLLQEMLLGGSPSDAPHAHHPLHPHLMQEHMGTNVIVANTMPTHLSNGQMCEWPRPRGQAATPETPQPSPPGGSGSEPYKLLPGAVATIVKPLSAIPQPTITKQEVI
Granule exo inh – LAMP-1 surface exposure blockers, TALL-104 cells – cell-based, flow cytometry, MLPCN library, primary screen; AID 651702, 2012; inhibition, % at 10 µM; hit rate 0.66% among 360,000; TALL-104 LAMP-1 surface exposure; cells stimulated with thapsigargin and PMA;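 active = inhibition above about 55%, limit read from the data; inconclusive = no clear call, values can overlap the other calls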
CSN inh – inhibitors of CSN-mediated cullin deneddylation, primary screen, biochemical, fluorescence polarization, uHTS | COP9 signalosome complex subunit 5 (Homo sapiens), Q92905 | Purified CSN, SCF-Nedd8-OG deneddylation | inhibition, % at 12.5 µM | hit rate 0.38% among 360,000 | AID 651999, 2013;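 active = pattern-corrected inhibition above about 35%, with an unprinted fluorescence ratio check between 0.5 and 1.5, limit read from the data, passing the limit was not always enough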
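Detection – fluorescence polarization · System – HEK293T-derived human Csn5 enzyme · Controls – substrate-only high control, full reaction low control · Timing – 90 min, room temperature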
Myeloid diff CP1 – inducers of myeloid progenitor differentiation, confirmation, cell-based, GFP/Mac1 flow cytometry, cherry pick 01; shares compounds with Myeloid diff 2; ER-HoxA9 myeloid progenitors, GFP/Mac1 double-positive flow; calls only; hit rate 2% among 2,300; AID 651706, 2012;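 active = share of green or green-and-red cells above 9 and 9% in run 1 or 4 and 3% in run 2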
GFP autofluor – flagged as fluorescent in myeloid differentiation counter-screen; shares compounds with Myeloid diff 2; fluorescence response, % (no concentration beside the values); AID 651707; ER-HoxA9 myeloid progenitors, no estrogen, GFP autofluorescence flow cytometry; vehicle wells 0%, positive control 100%; hit rate 7.4% among 2,300;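 active = over 5% cells positive for green fluorescent reporter, or over 2% positive for both it and APC stain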
Exocytosis CP01 – inhibitors of lytic granule exocytosis, confirmation, TALL-104 cells, flow cytometry, Cherry Pick01 | shares compounds with Granule exo inh | inhibition, % at 10 µM | hit rate 11% among 1,500 | LAMP-1 externalization; stimulated with PMA plus thapsigargin; in the data active = inhibition above about 60%
HNF4a DNA conf – change in HNF4A binding to DNA, retest, confirmation, biochemical, fluorescence polarization, FITC-DNA; shares compounds with HNF4A DNA FP; 1 h; activity change, % at 12.5 µM; hit rate 99% among 210; call rule not given here
Numbers stand for hits; . = inactive; ? = inconclusive; / = not tested or not shown; + = active, no number. An excerpt weighted towards active compounds, which were near 2.2% of everything screened.

SMILES | Myeloid diff 2 | HNF4A DNA FP | Granule exo inh | CSN inh | Myeloid diff CP1 | GFP autofluor | Exocytosis CP01 | HNF4a DNA conf
COc1ccc(C(=O)/C=C2\C(=O)Nc3ccc(Br)cc32)cc1 | ? | . | 82 | . | / | / | . | /
CC(C)(C)c1ccccc1NC(=O)c1cc(-c2ccncc2)nc2ccccc12 | . | . | . | . | . | . | / | /
COc1ccccc1C1CCN(Cc2cccc3ccccc23)CC1 | . | . | 60 | . | / | / | . | /
CC(C)CN(C(=O)Cn1ccccc1=O)C1CCS(=O)(=O)C1 (centres undefined) | . | . | . | . | / | / | / | /
CCN1CCN(CCCNC(=O)CS(=O)(=O)Cc2nc(-c3cccc(OC)c3)oc2C)CC1 | . | . | . | . | . | . | / | /
CCOC(=O)c1c(NC(=S)Nc2ccc(Cl)cc2)sc2c1CCN(C)C2 | + | 58.1 | . | 61.4 | . | 46.8 | / | 82.6
O=C(O)c1ccc(CSc2nc3ccccc3[nH]2)cc1 | . | . | . | . | / | / | / | /
O=[N+]([O-])c1ccc(-c2ccc(/C=N/Nc3nc(N4CCCC4)nc(N4CCCC4)n3)o2)cc1 | + | 32.8 | . | . | . | 6.0 | / | 35.1
C=CCOc1ccccc1CN1CCN(CCc2ccccc2)C(CCO)C1 (centres undefined) | . | . | 58 | . | / | / | . | /
O=Cc1sc(Nc2ccccc2)nc1Cl | + | 37.1 | . | . | . | 51.7 | / | 59.0
O=C1NC(=S)N(C(=O)c2ccc(F)cc2)/C1=C/c1ccccc1 | + | 77.9 | . | 54.6 | . | . | / | 88.6
COc1ncc(-c2ccc(N3C(c4ccsc4)=Cc4ccc(F)cc4C3CC(=O)c3ccco3)cc2)cn1 (centres undefined) | . | . | . | . | / | / | / | /
CC(=O)OCCCN(C)CC/C=C1/c2ccccc2CSc2ccccc21 | . | . | 62 | . | / | / | . | /
COc1ccc(C)cc1N(C(=O)c1ccc(C#N)cc1)C1=NC(C)(C)CS1 | . | . | . | . | / | / | / | /
CCOC(=O)C1Nc2c(cc(C(F)(F)F)cc2[N+](=O)[O-])C2c3ccccc3CC12 (centres undefined) | . | . | 76 | . | / | / | . | /
Cc1cccn2c(=O)c3cc(C(=O)NCC4CCCO4)c(=N)n(CCc4ccccc4)c3nc12 (centres undefined) | . | . | . | . | / | / | / | /
Cn1nc(C(C)(C)C)cc1NC(=O)C1(C)CCN1C(=O)c1ccccc1CCc1ccccc1 (centres undefined) | . | . | 98 | . | / | / | . | /
Cc1cccc2c1-c1sc(C(=O)NCCCN3CCCC(C)C3)cc1CO2 (centres undefined) | ? | . | 85.0 | . | / | / | . | /
O=C(NCCO)/C(=C\c1ccc([N+](=O)[O-])o1)NC(=O)c1ccccc1 | . | . | . | . | . | . | / | /
CN1/C(=C\P(=O)(N(C)C)N(C)C)C(C)(C)c2ccccc21 | + | 39.4 | . | . | . | 81.8 | / | 43.1
C=CC[C@H](CC(=O)NCCO)C(=O)N[C@H](COC(=O)[C@@H](CC=C)Cc1ccc(F)cc1)c1ccccc1 | . | . | . | . | / | / | / | /
Cc1c(CCC(=O)O)c(=O)oc2cc3occ(-c4ccc(F)cc4)c3cc12 | . | . | . | . | / | / | / | /
N#C/C(=C/c1ccc(-c2ccc([N+](=O)[O-])cc2)o1)c1nnc(N2CCOCC2)n1-c1ccccc1 | + | 48.0 | . | . | . | . | / | 37.6
NNC(=O)c1ccc(CSc2nc3ccccc3[nH]2)cc1 | . | . | . | . | . | . | / | /
N#C/C(=C/C1=C(N2CCOCC2)C(=C/c2cccc([N+](=O)[O-])c2)/CC1)C(=O)Nc1ccccc1F | + | 48.6 | . | 53.2 | . | 45.7 | / | 64.8
CCN1/C(=N\N)c2cccc3cccc1c23 | + | 57.4 | 95.3 | 51.4 | . | 94.1 | / | 72.2

Compound activity from PubChem.
